Test results as given in paper PMC6980386 (Traffic (Copenhagen, Denmark), 2019).

How the values were obtained:
FL huCD4 K27E = FL huCD4 K27E (Homo sapiens, UniProt P01730, K27E); assay: CADA down-modulation of cellular huCD4; format: cell-based; settings: HEK293T, 48h
Procedure, shortened: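 Transient transfection of HEK293T cells (Lipofectamine), seeded the night before. Test compound added 6 h post-transfection as a serial 1:5 dilution from 50 to 0.016 μM, then 48 h culture. Surface CD4 stained with FITC- or APC-labelled anti-human CD4 (clone SK3) and read by flow cytometry. IC50 is the concentration reducing signal to 50% of untreated control, interpolated from four-parameter curves (≥3 replicate experiments; 95% CI).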

[1] = target: truncated huCD4 D1D2 K26A (Homo sapiens, UniProt P01730, K26A); assay: Cell-free in vitro translation and translocation; format: biochemical
Procedure, shortened: (§1)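 Proteinase K protection 30 min on ice, quenched with PMSF. Pellets washed in low-salt buffer (HEPES pH 7.6), then SDS-PAGE and phosphor imaging. Translocation normalised to untreated WT. Two to five independent experiments; Welch's t test.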

sortilin = settings: second substrate, proteomic study; cited from earlier work
huCD4_1–32-YFP V29A = huCD4_1–32-YFP V29A (Homo sapiens, UniProt P01730, V29A); assay: CADA inhibition of huCD4_1–32-YFP secretion; format: cell-based; settings: + less, − more sensitive to CADA
Procedure, shortened: (§2)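 HEK293T cells were grown in DMEM with 10% FBS and 10 mM HEPES, seeded and left to adhere overnight, then transiently transfected with plasmid by Lipofectamine. Test compound was added 6 h after transfection as a 1:5 serial dilution (50 to 0.016 μM) for 48 h. Secreted YFP in the supernatant was captured on GFP-Trap magnetic beads for 1 h, washed with PBS and measured by flow cytometry. IC50 is the concentration that halves the signal relative to the untreated control, taken from a four-parameter fit of at least three replicate experiments. FC is the mutant mean IC50 divided by the WT mean IC50.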

FL huCD4 Q15A = FL huCD4 Q15A (Homo sapiens, UniProt P01730, Q15A); assay: CADA down-modulation of cellular huCD4; format: cell-based
Procedure, shortened: (§3)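 HEK293T cells, seeded overnight in DMEM with 10% serum, 1 mM sodium pyruvate and 0.075% NaHCO₃, were lipofected with full-length human CD4 (WT or mutant). Test compound in DMSO was added 6 h post-transfection as 1:5 serial dilutions (50–0.016 μM) for 48 h. Surface CD4 was stained with FITC/APC anti-CD4 (SK3) and read by flow cytometry. IC50 is 50% of the untreated signal, from four-parameter fits of ≥3 replicate experiments. FC is mutant/WT mean IC50.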

FL huCD4 R8A = FL huCD4 R8A (Homo sapiens, UniProt P01730, R8A); assay: CADA down-modulation of cellular huCD4; format: cell-based; settings: read-out: Cellular huCD4 IC50 (μM) Mean, HEK293T, CADA 48h
Procedure, shortened: as §3

[2] = target: truncated huCD4 D1D2 L16A (Homo sapiens, UniProt P01730, L16A); assay: Cell-free in vitro translation and translocation; format: biochemical; settings: 15 μM CADA
Procedure, shortened: (§4)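 Truncated huCD4 D1D2 (lacking glycosylation sites and membrane anchor) was made by PCR and transcribed with T7. Proteinase K protection ran 30 min on ice and was quenched with PMSF. Products were separated by SDS-PAGE and imaged by phosphor imaging. The SP-cleaved band was normalised to the matching control. Data are from 2–5 independent experiments, compared with WT by Welch t test.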

FL huCD4 G31A = FL huCD4 G31A (Homo sapiens, UniProt P01730, G31A); assay: CADA down-modulation of cellular huCD4; format: cell-based
Procedure, shortened: as §3

[3] = target: truncated huCD4 D1D2 K27A (Homo sapiens, UniProt P01730, K27A); assay: Cell-free in vitro translation and translocation; format: biochemical; settings: 15 μM CADA
Procedure, shortened: as §1

huCD4_1–32-YFP L18A = huCD4_1–32-YFP L18A (Homo sapiens, UniProt P01730, L18A); assay: CADA inhibition of huCD4_1–32-YFP secretion; format: cell-based
Procedure, shortened: as §2

huCD4_1–32-YFP P20A = huCD4_1–32-YFP P20A (Homo sapiens, UniProt P01730, P20A); assay: CADA inhibition of huCD4_1–32-YFP secretion; format: cell-based
Procedure, shortened: as §2

FL huCD4 G25A = FL huCD4 G25A (Homo sapiens, UniProt P01730, G25A); assay: CADA down-modulation of cellular huCD4; format: cell-based
Procedure, shortened: as §3

FL huCD4 V5A = FL huCD4 V5A (Homo sapiens, UniProt P01730, V5A); assay: CADA down-modulation of cellular huCD4; format: cell-based
Procedure, shortened: as §3

huCD4_1–32-YFP A21V = huCD4_1–32-YFP A21V (Homo sapiens, UniProt P01730, A21V); assay: CADA inhibition of huCD4_1–32-YFP secretion; format: cell-based
Procedure, shortened: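 HEK293T cells were lipofected with human CD4 residues 1–32 fused to the N-terminus of YFP (secreted, no membrane anchor). Test compound was added 6 h post-transfection as 1:5 serial dilutions (50–0.016 μM) for 48 h. Supernatant was captured on GFP-Trap magnetic beads for 1 h, washed in PBS, and YFP was read by flow cytometry. IC50 is 50% of the untreated control, from four-parameter fits of ≥3 replicate experiments. FC is mutant/WT mean IC50.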

[4] = target: truncated huCD4 D1D2 Q15A (Homo sapiens, UniProt P01730, Q15A); assay: Cell-free in vitro translation and translocation; format: biochemical
Procedure, shortened: as §4

huCD4_1–32-YFP K32A = huCD4_1–32-YFP K32A (Homo sapiens, UniProt P01730, K32A); assay: CADA inhibition of huCD4_1–32-YFP secretion; format: cell-based; settings: read-out: Secreted YFP IC50 (μM) Mean, HEK293T, CADA 48h
Procedure, shortened: as §2

huCD4_1–32-YFP V28A = huCD4_1–32-YFP V28A (Homo sapiens, UniProt P01730, V28A); assay: CADA inhibition of huCD4_1–32-YFP secretion; format: cell-based
Procedure, shortened: as §2

huCD4_1–32-YFP G4A = huCD4_1–32-YFP G4A (Homo sapiens, UniProt P01730, G4A); assay: CADA inhibition of huCD4_1–32-YFP secretion; format: cell-based
Procedure, shortened: as §2

FL huCD4 L12A = FL huCD4 L12A (Homo sapiens, UniProt P01730, L12A); assay: CADA down-modulation of cellular huCD4; format: cell-based
Procedure, shortened: as §3

FL huCD4 P20G = FL huCD4 P20G (Homo sapiens, UniProt P01730, P20G); assay: CADA down-modulation of cellular huCD4; format: cell-based; settings: HEK293T, 48h
Procedure, shortened: as §3

[5] = + less, − more sensitive to CADA
[6] = read-out: Cellular huCD4 IC50 (μM) Mean, HEK293T, CADA 48h
[7] = read-out: Secreted YFP IC50 (μM) Mean, HEK293T, CADA 48h

C=C1CN(S(=O)(=O)c2ccc(C)cc2)CCCN(Cc2ccccc2)CCCN(S(=O)(=O)c2ccc(C)cc2)C1 [CADA, Cyclotriazadisulfonamide]
sensitivity to CADA (FL huCD4 K27E): copied the alanine substitution phenotypes | sensitivity of translocation towards CADA compared to WT ([1]; 15 μM CADA): significantly reduced sensitivity to CADA | effect of CADA on co-translational translocation ([1]; increasing doses of CADA): still responded to CADA, although to a lesser extent as compared to WT huCD4 | susceptibility of sortilin to CADA (sortilin): lower susceptibility to the compound as compared to huCD4 | Secreted YFP FC (fold change of mean IC50 relative to WT) (huCD4_1–32-YFP V29A): −1.1 | Cellular huCD4 FC (fold change of mean IC50 relative to WT) (FL huCD4 Q15A; [5]): >+93 | IC50 (FL huCD4 Q15A; [6]): > 50 µM | IC50 (FL huCD4 R8A): 4.2 µM | sensitivity of translocation towards CADA compared to WT [2]: higher sensitivity towards CADA | Cellular huCD4 FC (fold change of mean IC50 relative to WT) (FL huCD4 G31A; [5]): +1.3 | IC50 (FL huCD4 G31A; [6]): 0.72 µM | sensitivity of translocation towards CADA compared to WT [3]: significantly reduced sensitivity to CADA | Secreted YFP FC (fold change of mean IC50 relative to WT) (huCD4_1–32-YFP L18A; [5]): −1.9 | IC50 (huCD4_1–32-YFP L18A; [7]): 0.67 µM | Secreted YFP FC (fold change of mean IC50 relative to WT) (huCD4_1–32-YFP P20A; [5]): >+39 | IC50 (huCD4_1–32-YFP P20A; [7]): > 50 µM | Cellular huCD4 FC (fold change of mean IC50 relative to WT) (FL huCD4 G25A; [5]): +1.1 | IC50 (FL huCD4 G25A; [6]): 0.61 µM | Cellular huCD4 FC (fold change of mean IC50 relative to WT) (FL huCD4 V5A; [5]): −1.9 | IC50 (FL huCD4 V5A; [6]): 0.29 µM | Secreted YFP FC (fold change of mean IC50 relative to WT) (huCD4_1–32-YFP A21V; [5]): −1.6 | IC50 (huCD4_1–32-YFP A21V; [7]): 0.77 µM | inhibitory effect of CADA on protein translocation compared to WT ([4]; 15 μM CADA): significantly reduced | impact of CADA on co-translational translocation ([4]; increasing doses of CADA): significantly reduced | IC50 (huCD4_1–32-YFP K32A): 17.6 µM | Secreted YFP FC (fold change of mean IC50 relative to WT) (huCD4_1–32-YFP V28A; [5]): −1.8 | IC50 (huCD4_1–32-YFP V28A; [7]): 0.72 µM | Secreted YFP FC (fold change of mean IC50 relative to WT) (huCD4_1–32-YFP G4A; [5]): −1.4 | IC50 (huCD4_1–32-YFP G4A; [7]): 0.91 µM | enhanced CADA sensitivity relative to WT (FL huCD4 L12A): 8 fold | Cellular huCD4 FC (fold change of mean IC50 relative to WT) (FL huCD4 L12A; [5]): −7.7 | IC50 (FL huCD4 L12A; [6]): 0.07 µM | sensitivity to CADA (FL huCD4 P20G): fully restored CADA sensitivity
